Experimental data published in ChEMBL document CHEMBL1141808, “Polymethoxylated flavones derived from citrus suppress tumor necrosis factor-alpha expression by human monocytes” (J Nat Prod, 1999).
Activity calls are given as the source filed them. No cut-off for these calls is given here.

Assays:
[1] = tested on: Monocyte; assay: Inhibition of TNFalpha expression in LPS-stimulated human monocytes treated 30 mins before LPS challenge measured after 14 hrs by ELISA; assay type: functional, cell-based
Summary of the method: (§1)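 Human PBMC at 4 × 10^6/mL in DMEM with 30% FCS, glutamine and pen/strep were allowed to adhere for 2 h at 37 °C and 5% CO2. Nonadherent lymphocytes were washed off. Adherent monocytes were preincubated 30 min with graded compound concentrations, then stimulated with LPS. After 14 h, supernatants were assayed by ELISA. Values are percent of compound-free cultures, as means ± SE from three donors.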

[2] = Cytotoxicity against human monocytes assessed as depletion of cellular LDH activity; assay type: cell-based; design: concentration or dose not given beside the values; details: monocyte
Summary of the method: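 Viability was taken from the LPS-stimulated adherent monocyte cultures after 14 h, lysed in 1% NP40 in PBS. LDH in the lysate was measured in 50 mM sodium pyrophosphate pH 8.9 with 50 mM lactic acid and 4 mg/mL NAD. The rate of NADH formation was read at 340 nm at room temperature. More than 20% depletion was counted as cytotoxic.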

[3] = biological target: T1, Phosphodiesterase 4 (Homo sapiens) (UniProt P27815+Q08499+Q07343+Q08493); assay: Inhibition of PDE4 in human U937 cells assessed as inhibition of cAMP hydrolysis at 11 uM by SPA; assay type: cell-based; details: U-937
Summary of the method: (§2)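 PDE, mostly type IV by isoform-inhibitor sensitivity, was semipurified from U937 cells. cAMP hydrolysis was measured by scintillation proximity assay across graded compound concentrations. Rates were expressed as percent of flavonoid-free control, and the concentration giving 50% inhibition was reported.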

[4] = biological target: T1, Phosphodiesterase 4 (Homo sapiens); assay: Inhibition of PDE4 in human monocytes assessed as elevation of cytosolic cAMP level at 100 uM treated for 30 mins assessed per 10^7 cells by EIA; assay type: cell-based
Summary of the method: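 Elutriated human monocytes at 5 × 10^6/mL in complete medium (30% FCS) were precultured 2 h at 37 °C and 5% CO2. They were then exposed for 30 min to 100 µM flavone or 200 µM IBMX. Cells were lysed in cold 10 mM HEPES pH 7.6 with 1% NP40. cAMP was isolated on SAX columns, eluted with methanol/0.01 M HCl, dried, and quantified by EIA as pmol/10^7 cells.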

[5] = tested on: Monocyte; assay: Inhibition of IL1-beta expression in LPS-stimulated human monocytes at 100 uM treated 30 mins before LPS challenge measured after 14 hrs by ELISA; assay type: functional
Summary of the method: (§3)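 Monocyte cultures were held 14 h in medium alone, with 20 ng/mL LPS alone, or with LPS plus 100 µM compound. IBMX served as reference. TNFα, IL-6, IL-8, IL-10 and MIP-1α were measured in supernatants by ELISA, and IL-1β in cell lysates made with 1% NP40 in PBS. Significance versus LPS alone was set at p < 0.05.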

[6] = tested on: Monocyte; assay: Inhibition of IL6 expression in LPS-stimulated human monocytes at 100 uM treated 30 mins before LPS challenge measured after 14 hrs by ELISA; assay type: functional; summary of the method: as §3
[7] = tested on: Monocyte; assay: Inhibition of IL8 expression in LPS-stimulated human monocytes at 100 uM treated 30 mins before LPS challenge measured after 14 hrs by ELISA; assay type: functional; summary of the method: as §3
[8] = tested on: Monocyte; assay: Inhibition of TNFalpha expression in LPS-stimulated human monocytes at 100 uM treated 30 mins before LPS challenge measured after 14 hrs by ELISA; assay type: functional; summary of the method: as §3
[9] = tested on: Monocyte; assay: Inhibition of IL10 expression in LPS-stimulated human monocytes at 100 uM treated 30 mins before LPS challenge measured after 14 hrs by ELISA; assay type: functional; summary of the method: as §3
[10] = tested on: Monocyte; assay: Inhibition of MIP1alpha expression in LPS-stimulated human monocytes at 100 uM treated 30 mins before LPS challenge measured after 14 hrs by ELISA; assay type: functional; summary of the method: as §3
[11] = tested on: Monocyte; assay: Inhibition of IL10 expression in LPS-stimulated human monocytes treated 30 mins before LPS challenge measured after 14 hrs by ELISA; assay type: functional, cell-based; summary of the method: as §1
[12] = tested on: Monocyte; assay: Inhibition of MIP1alpha expression in LPS-stimulated human monocytes treated 30 mins before LPS challenge measured after 14 hrs by ELISA; assay type: functional, cell-based; summary of the method: as §1
[13] = tested on: Monocyte; assay: Inhibition of TNFalpha mRNA expression in LPS-stimulated human monocytes treated 30 mins before LPS challenge measured after 90 mins by RT-PCR; assay type: functional, cell-based
Summary of the method: (§4)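 Elutriated monocytes at 5 × 10^6/mL in complete medium were preincubated 30 min at 37 °C with graded compound concentrations. They were then stimulated with 20 ng/mL LPS for 90 min. Total RNA was isolated with RNAzol. TNFα and IL-1β mRNA were measured by RT-PCR with [α-32P]dCTP, relative to GAPDH.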

[14] = tested on: Monocyte; assay: Inhibition of IL1-beta mRNA expression in LPS-stimulated human monocytes treated 30 mins before LPS challenge measured after 90 mins by RT-PCR; assay type: functional, cell-based; summary of the method: as §4
[15] = biological target: T1, Phosphodiesterase 4 (Homo sapiens); assay: Inhibition of PDE4 in human U937 cells assessed as inhibition of cAMP hydrolysis at 2 uM by SPA; assay type: cell-based; details: U-937; summary of the method: as §2
[16] = tested on: Monocyte; assay: Increase in IL6 expression in LPS-stimulated human monocytes at 100 uM treated 30 mins before LPS challenge measured after 14 hrs by ELISA; assay type: functional; summary of the method: as §3
[17] = biological target: T1, Phosphodiesterase 4 (Homo sapiens); assay: Inhibition of PDE4 in human U937 cells assessed as inhibition of cAMP hydrolysis at 16 uM by SPA; assay type: cell-based; details: U-937; summary of the method: as §2

Compound	IC50 [1] [µM]	Activity [1]	Activity [2]	other results
O=c1cc(-c2ccccc2)oc2cc(O)ccc12 [7-HYDROXYFLAVONE]	–	inactive	Non-toxic	–
O=c1cc(-c2ccccc2)oc2ccccc12 [FLAVONE]	166	–	–	inhibition [3]: 50%; Activity [4]: 3.6 pmol
COc1ccc(-c2cc(=O)c3c(OC)c(OC)c(OC)c(OC)c3o2)cc1 [TANGERETIN]	30	–	–	–
O=C1C[C@@H](c2ccc(O)c(O)c2)Oc2cc(O)cc(O)c21 [ERIODICTYOL]	–	inactive	Non-toxic	–
COc1ccc(-c2cc(=O)c3c(OC)c(OC)c(OC)c(OC)c3o2)cc1OC [NOBILETIN]	10	–	–	–
Oc1cc(O)c2c(c1)O[C@H](c1ccc(O)c(O)c1)[C@@H](O)C2 [CATECHIN]	–	–	Non-toxic	–
O=c1c(O)c(-c2ccc(O)c(O)c2)oc2cc(O)cc(O)c12 [QUERCETIN]	120	–	> 20%	–
O=c1c(O)c(-c2ccc(O)c(O)c2)oc2c(O)c(O)cc(O)c12 [GOSSYPETIN]	–	inactive	Non-toxic	–
O=c1cc(-c2ccccc2)oc2cc(O)cc(O)c12 [CHRYSIN]	–	inactive	Non-toxic	–
CC(C)Cn1c(=O)n(C)c(=O)c2nc[nH]c21 [ISOBUTYLMETHYLXANTHINE]	–	–	–	Activity [5]: 99.1 ng/mL; Activity [6]: 79.7 ng/mL; Activity [7]: 335 ng/mL; Activity [8]: 10.9 ng/mL; Activity [9]: 0.651 ng/mL; Activity [10]: 33.2 ng/mL
O=c1c(O)c(-c2ccc(O)c(O)c2)oc2cc(O)ccc12 [FISETIN]	–	inactive	Non-toxic	–
Oc1cc(O)c2c(c1)OC(c1ccc(O)c(O)c1)C(O)C2 (stereo unspecified)	–	inactive	–	–
Oc1cc(O)c2c(c1)O[C@H](c1ccc(O)c(O)c1)[C@H](O)C2 [(-)-EPICATECHIN]	–	inactive	Non-toxic	–
COc1ccc(-c2oc3c(OC)c(OC)c(OC)c(O)c3c(=O)c2OC)cc1OC	10	–	–	–
COc1ccc(-c2oc3c(OC)c(OC)c(OC)c(OC)c3c(=O)c2OC)cc1OC [3,5,6,7,8,3',4'-HEPTAMETHOXYFLAVONE]	5	–	–	IC50 [11]: 12.3 µM; IC50 [12]: 7.3 µM; Activity [5]: inactive; Activity ([5]; record 2): 62.9 ng/mL; Activity [6]: inactive; Activity ([6]; record 2): 90 ng/mL; Activity [7]: inactive; Activity ([7]; record 2): 307 ng/mL; Activity [13]: Active; Activity [14]: inactive; inhibition [15]: 50%; Activity [4]: 5.7 pmol; Activity [8]: 9.7 ng/mL; Activity [9]: 0.269 ng/mL; Activity [10]: 49.2 ng/mL; Activity [16]: 30%
O=c1c(O)c(-c2ccccc2)oc2ccccc12 [FLAVONOL]	–	inactive	Non-toxic	–
O=c1c(O)c(-c2ccccc2)oc2cc(O)cc(O)c12 [GALANGIN]	–	inactive	Non-toxic	–
O=c1c(O)c(-c2cc(O)c(O)c(O)c2)oc2cc(O)cc(O)c12 [MYRICETIN]	–	inactive	Non-toxic	inhibition [17]: 50%; Activity [4]: 3.7 pmol
COc1ccc([C@@H]2CC(=O)c3c(O)cc(O)cc3O2)cc1O	–	inactive	–	–
C[C@@H]1O[C@@H](OC[C@H]2O[C@@H](Oc3c(-c4ccc(O)cc4)oc4cc(O[C@@H]5O[C@@H](C)[C@H](O)[C@@H](O)[C@H]5O)cc(O)c4c3=O)[C@H](O)[C@@H](O)[C@@H]2O)[C@H](O)[C@H](O)[C@H]1O	–	inactive	Non-toxic	–
O=c1cc(-c2ccccc2)oc2cc(O)c(O)c(O)c12 [BAICALEIN]	–	inactive	Non-toxic	–
O=C1CC(c2ccccc2)Oc2ccccc21 (stereo unspecified) [FLAVANONE]	–	inactive	Non-toxic	–
COc1ccc(-c2cc(=O)c3c(OC)c(OC)c(OC)cc3o2)cc1	22	–	–	–

The next lines start with results.

IC50 [1] [µM]	Compound	Activity [1]	Activity [2]	other results
> 200	C[C@@H]1O[C@@H](OC[C@H]2O[C@@H](Oc3cc(O)c4c(c3)O[C@H](c3ccc(O)cc3)CC4=O)[C@H](O)[C@@H](O)[C@@H]2O)[C@H](O)[C@H](O)[C@H]1O [NARIRUTIN]	–	Non-toxic	–
> 200	COc1ccc(-c2cc(=O)c3c(O)cc(O[C@@H]4O[C@H](CO[C@@H]5O[C@@H](C)[C@H](O)[C@@H](O)[C@H]5O)[C@@H](O)[C@H](O)[C@H]4O)cc3o2)cc1O [DIOSMIN]	–	Non-toxic	–
22	COc1ccc(-c2cc(=O)c3c(O)cc(O)cc3o2)cc1 [ACACETIN]	–	> 20%	–
16	COc1ccc(-c2cc(=O)c3c(OC)cc(OC)c(OC)c3o2)cc1OC	–	–	–
47	COc1c(-c2ccc(O)c(O)c2)oc2cc(O)cc(O)c2c1=O [3-O-METHYLQUERCETIN]	–	–	–
20	O=c1c(O)c(-c2ccc(O)cc2)oc2cc(O)cc(O)c12 [KAEMPFEROL]	–	> 20%	–
20	COc1cc(-c2cc(=O)c3c(OC)c(OC)c(OC)cc3o2)cc(OC)c1OC	–	–	–
22	COc1cc(-c2cc(=O)c3c(O)cc(O)cc3o2)ccc1O [CHRYSOERIOL]	–	–	–
5	COc1ccc(-c2cc(=O)c3c(O)c(OC)c(OC)c(OC)c3o2)cc1OC [5-DEMETHYLNOBILETIN]	–	–	–
> 200	C[C@@H]1O[C@@H](O[C@H]2[C@H](Oc3cc(O)c4c(c3)O[C@H](c3ccc(O)cc3)CC4=O)O[C@H](CO)[C@@H](O)[C@@H]2O)[C@H](O)[C@H](O)[C@H]1O [NARINGIN]	–	Non-toxic	–
8	COc1ccc(-c2cc(=O)c3c(OC)c(OC)c(OC)cc3o2)cc1OC [SINENSETIN]	–	–	–
25	COc1ccc(-c2cc(=O)c3c(OC)c(OC)ccc3o2)cc1OC	–	–	–
22	COc1cc(O)c2c(=O)c(O)c(-c3ccc(O)c(O)c3)oc2c1 [RHAMNETIN]	–	> 20%	–
67	COc1cc(-c2oc3c(OC)c(O)cc(O)c3c(=O)c2O)ccc1O [LIMOCITRIN]	–	> 20%	–
> 200	COc1ccc([C@@H]2CC(=O)c3c(O)cc(O[C@@H]4O[C@H](CO[C@@H]5O[C@@H](C)[C@H](O)[C@@H](O)[C@H]5O)[C@@H](O)[C@H](O)[C@H]4O)cc3O2)cc1O [HESPERIDIN]	–	Non-toxic	–
20	O=c1cc(-c2ccc(O)cc2)oc2cc(O)cc(O)c12 [APIGENIN]	–	> 20%	–
